Results reported in ChEMBL document CHEMBL1240487, “Discovery of a potent, selective, and orally bioavailable pyridinyl-pyrimidine phthalazine aurora kinase inhibitor” (J Med Chem, 2010).
≈ marks a conversion by molar mass, not a printed value. Calls of active or inactive are those of the source. The calls are words filed in the database; no cut-off is given here.

Key:
[1] = target: T1, Aurora kinase B (Homo sapiens, UniProt Q96GD4); experiment: Inhibition of aurora B autophosphorylation in human HeLa cells at 1 uM after 3 hrs by Western blotting
[2] = target: T1, Aurora kinase B; experiment: Inhibition of Aurora B by HTRF assay
Procedure, shortened: (§1)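 Enzyme inhibition was run with ATP at its Km for each kinase. Values are averages of at least two determinations.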

[3] = Aqueous equilibrium solubility of the compound in 0.01N HCL; assay type: physicochemical
[4] = Clearance in Sprague-Dawley rat at 0.5 mg/kg, iv and 2 mg/kg, po; assay type: ADME, organism-based; conditions: in vivo
[5] = Oral bioavailability in Sprague-Dawley rat at 2 mg/kg; assay type: ADME, organism-based; conditions: in vivo
[6] = Intrinsic clearance in rat liver microsomes at 1 uM after up to 40 mins; assay type: ADME, Microsome
[7] = target: T2, Aurora kinase A/Targeting protein for Xklp2 (Homo sapiens, UniProt O14965); experiment: Inhibition of Aurora A/TPX2 (1-43) by HTRF assay; assay type: protein-complex assay
T2 sequence (O14965 whole entry): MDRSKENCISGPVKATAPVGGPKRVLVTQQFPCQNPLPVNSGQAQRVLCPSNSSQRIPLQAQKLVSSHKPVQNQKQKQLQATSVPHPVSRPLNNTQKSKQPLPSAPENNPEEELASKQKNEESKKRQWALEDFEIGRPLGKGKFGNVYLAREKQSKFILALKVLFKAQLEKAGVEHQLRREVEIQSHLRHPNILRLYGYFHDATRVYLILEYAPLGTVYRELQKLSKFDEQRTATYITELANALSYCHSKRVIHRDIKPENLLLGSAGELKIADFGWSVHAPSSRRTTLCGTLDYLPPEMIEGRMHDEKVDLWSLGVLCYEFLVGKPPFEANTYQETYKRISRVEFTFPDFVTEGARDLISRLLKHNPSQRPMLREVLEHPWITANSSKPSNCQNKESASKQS
T2 sequence (Q9ULW0 whole entry): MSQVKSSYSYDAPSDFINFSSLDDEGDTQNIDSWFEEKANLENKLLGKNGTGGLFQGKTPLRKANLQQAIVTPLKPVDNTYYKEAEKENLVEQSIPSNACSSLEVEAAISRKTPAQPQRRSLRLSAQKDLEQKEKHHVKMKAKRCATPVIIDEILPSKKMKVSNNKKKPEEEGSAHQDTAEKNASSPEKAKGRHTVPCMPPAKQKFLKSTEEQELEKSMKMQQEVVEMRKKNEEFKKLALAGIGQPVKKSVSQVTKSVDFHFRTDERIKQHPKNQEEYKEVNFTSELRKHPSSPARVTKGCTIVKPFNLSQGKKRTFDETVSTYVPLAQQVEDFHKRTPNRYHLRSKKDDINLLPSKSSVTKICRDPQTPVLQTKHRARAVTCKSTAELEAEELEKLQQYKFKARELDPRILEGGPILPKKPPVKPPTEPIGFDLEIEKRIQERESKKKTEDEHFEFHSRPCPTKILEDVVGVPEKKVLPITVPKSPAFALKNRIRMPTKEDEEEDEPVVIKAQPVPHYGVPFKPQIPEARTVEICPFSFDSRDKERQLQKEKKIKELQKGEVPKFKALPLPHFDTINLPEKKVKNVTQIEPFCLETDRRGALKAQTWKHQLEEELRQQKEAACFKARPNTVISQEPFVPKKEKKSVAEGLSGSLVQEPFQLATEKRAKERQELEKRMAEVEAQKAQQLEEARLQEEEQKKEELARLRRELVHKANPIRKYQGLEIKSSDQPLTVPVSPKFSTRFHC
Procedure, shortened: as §1

T1 sequence (Q96GD4 whole entry): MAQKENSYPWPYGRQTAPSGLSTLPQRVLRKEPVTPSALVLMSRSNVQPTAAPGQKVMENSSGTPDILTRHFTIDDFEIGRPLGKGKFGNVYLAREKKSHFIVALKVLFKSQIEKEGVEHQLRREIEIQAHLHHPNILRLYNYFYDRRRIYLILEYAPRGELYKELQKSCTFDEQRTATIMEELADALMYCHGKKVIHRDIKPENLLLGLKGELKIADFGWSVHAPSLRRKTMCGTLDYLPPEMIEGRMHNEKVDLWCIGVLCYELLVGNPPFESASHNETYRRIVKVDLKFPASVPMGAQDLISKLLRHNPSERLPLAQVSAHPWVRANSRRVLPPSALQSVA

Compound | IC50 [2] [nM] | IC50 [7] [nM] | other results
CCN(CCCOc1ccc2c(Nc3cc(CC(=O)Nc4cccc(F)c4)[nH]n3)ncnc2c1)CCOP(=O)(O)O | – | – | Activity [1]: Active
CNc1nccc(-c2cccnc2Oc2ccc(NC(=O)c3ccc(Oc4ccccc4)cc3)cc2C)n1 | 542 | – | –
CNc1nccc(-c2cccnc2Oc2ccc(NC(=O)c3cc(F)ccc3Nc3ccccc3)cc2)n1 | – | – | solubility thermodynamic [3]: 16 µg/mL (≈ 31.6 µM); clearance [4]: 14.5 mL/min/kg; bioavailability [5]: < 1%; microsomal CLint at 1 µM [6]: 338 µL/min/mg
CNc1nccc(-c2cccnc2Oc2ccc(NC(=O)c3ccc(Cl)cc3)cc2C)n1 | 335 | 2340 | –
CNc1nccc(-c2cccnc2Oc2ccc(NC(=O)c3ccccc3Oc3ccccc3)cc2C)n1 | 56 | 1540 | –
CNc1nccc(-c2cccnc2Oc2ccc(NC(=O)c3cccc(Oc4ccccc4)c3)cc2C)n1 | 251 | 964 | –
CNc1nccc(-c2cccnc2Oc2ccc(NC(=O)c3ccccc3Nc3ccccc3)c(C)c2)n1 | 110 | > 1000 | –
CNc1nccc(-c2cccnc2Oc2ccc(NC(=O)c3cccc(Cl)c3)cc2C)n1 | 430 | 1550 | –
CNc1nccc(-c2cccnc2Oc2ccc(Nc3nnc(-c4ccccc4)c4ccccc34)cc2)n1 | 22 | 149 | solubility thermodynamic [3]: 159 µg/mL (≈ 320 µM)
CNc1nccc(-c2cccnc2Oc2ccc(NC(=O)c3ccccc3Cl)cc2C)n1 | > 25000 | > 25000 | –
CNc1nccc(-c2cccnc2Oc2ccc(NC(=O)c3ccccc3Nc3ccc(F)cc3)cc2)n1 | – | – | solubility thermodynamic [3]: 23 µg/mL (≈ 45.4 µM); clearance [4]: 26.7 mL/min/kg; microsomal CLint at 1 µM [6]: 467 µL/min/mg
CNc1nccc(-c2cccnc2Oc2ccc(NC(=O)c3ccccc3Nc3ccccc3)cc2C)n1 | 17 | 62 | –
